Results on two compounds are retold here after ChEMBL document CHEMBL1177751, “Antifungal and cytotoxic activity of withanolides from Acnistus arborescens” (J Nat Prod, 2010).

Experiment [1] in a line: Cytotoxicity against imatinib and dasatinib-resistant mouse DA1-3b/M2 cells after 72 hrs by MTT assay. In kind it is functional, cell-based. In a few lines: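 Cells seeded at 10^4/well and exposed to compound or DMSO vehicle for 72 h. MTT added for the final 4 h, absorbance read at 490 nm; triplicate, camptothecin as positive control. K562R, DA1-3b/M2 and bone marrow cells (three healthy donors) grown in RPMI 1640 + 1% glutamine, 1% penicillin/streptomycin, 10% FCS. EML-C1 cultured per ATCC instructions.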

A further experiment has as its system Pneumocystis carinii. Description: Antifungal activity against Pneumocystis carinii after 4 days by RAL-555 staining based microscopy. In kind it is functional, organism-based. The conditions noted are these: 96 h. In a few lines: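 Pneumocystis carinii came from the lungs of athymic Lou nu/nu rats that were dexamethasone-immunosuppressed and infected. Broth microdilution in DMEM + 10% FCS, 1.0 × 10^6 organisms/mL, final drug 1.1 × 10^-5 to 212.3 µM diluted from DMSO stocks. Incubated 4 days at 37 °C, 5% CO2, with a drug-free control. Smears stained with RAL-555 and counted microscopically; triplicate. Hill (Emax sigmoid) model used.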

Molecules are shown by their SMILES.

For `CC[C@@]1(O)C(=O)OCc2c1cc1n(c2=O)Cc2cc3ccccc3nc2-1` [CAMPTOTHECIN], half-maximal inhibition in experiment [1] (IC50) was put at 30 nM.

In turn, `N=C(N)c1ccc(OCCCCCOc2ccc(C(=N)N)cc2)cc1` [PENTAMIDINE] displayed an IC50 with Pneumocystis carinii of 84 nM.
